Source: ChEMBL document CHEMBL3244279, “Synthesis and pharmacological evaluation of a clofibrate-related tricyclic spirolactone, 5-chloro-4',5-dihydrospiro[benzofuran-2(3H),3'(2'H)-furan]-2'-one” (J Med Chem, 1978)
Active and inactive are the calls of the source. The calls are words filed in the database; no cut-off is given here.

Assays:
Rattus norvegicus [1] = experiment: Modulation of triglyceride level in sucrose-fed Sprague-Dawley rat liver at 0.4 mmol/kg, po bid for 7 days (reference value: 8.29 +/- 2.24 mg/g); assay type: functional
Rattus norvegicus [2] = experiment: Modulation of HMG-CoA reductase activity in sucrose-fed Sprague-Dawley rat liver assessed as mevalonic acid formation using DL-3-hydroxy-3-methylglutaryl-3-14C-CoA as substrate at 0.4 mmol/kg, po bid for 7 days (reference value: 8.27 +/- 1.18 nmol/mg/hr); assay type: functional
Rattus norvegicus [3] = experiment: Modulation of liver to body weight ratio in sucrose-fed Sprague-Dawley rat at 0.4 mmol/kg, po bid for 7 days (reference value: 4.06 +/- 0.25%); assay type: functional
Rattus norvegicus [4] = experiment: Modulation of liver weight in sucrose-fed Sprague-Dawley rat at 0.4 mmol/kg, po bid for 7 days (reference value: 13.16 +/- 0.61 gms); assay type: functional
Rattus norvegicus [5] = experiment: Modulation of liver microsomal protein level in sucrose-fed Sprague-Dawley rat at 0.4 mmol/kg, po bid for 7 days measured per gm of tissue (reference value: 25.0 +/- 2.5 mg); assay type: functional
Rattus norvegicus [6] = experiment: Modulation of ethylmorphine N-demethylase activity in sucrose-fed Sprague-Dawley rat liver microsomes assessed as formaldehyde formation using ethylmorphine as substrate at 0.4 mmol/kg, po bid for 7 days (reference value: 9.36 +/- 0.50 nmol/mg/min); assay type: functional
Rattus norvegicus [7] = experiment: Modulation of cytochrome b5 activity in sucrose-fed Sprague-Dawley rat liver microsomes at 0.4 mmol/kg, po bid for 7 days measured per mg of protein (reference value: 0.213 +/- 0.032 nmol); assay type: functional
How it was run: (§1)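 Sucrose-fed male rats dosed orally 0.4 mmol/kg twice daily for 7 days, controls vehicle; livers taken under ether anesthesia, microsomes prepared. Cytochrome P-450 and b5 estimated by the Kinoshita–Horie procedure, per mg microsomal protein. Mean ± SD, n = 5; Student's t test.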

Rattus norvegicus [8] = experiment: Modulation of cytochrome-P450 activity in sucrose-fed Sprague-Dawley rat liver microsomes at 0.4 mmol/kg, po bid for 7 days measured per mg of protein (reference value: 0.593 +/- 0.059 nmol); assay type: functional; how it was run: as §1
Rattus norvegicus [9] = experiment: Antilipidemic activity in normal Sprague-Dawley rat assessed as serum cholesterol level at 0.4 mmol/kg, po bid for 7 days (reference value: 59.1 to 81.6 mg/dL); assay type: functional
How it was run: (§2)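 Normal male Sprague-Dawley rats dosed orally twice daily, 0.4 mmol/kg […], for 7 days; controls received vehicle. Serum cholesterol and triglycerides measured at end of treatment; two separate experiments. Mean ± SD, n = 5; Student's t test vs control.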

Rattus norvegicus [10] = experiment: Antilipidemic activity in normal Sprague-Dawley rat assessed as serum triglyceride level at 0.4 mmol/kg, po bid for 7 days (reference value: 61.2 to 69.1 mg/dL); assay type: functional; how it was run: as §2
Rattus norvegicus [11] = experiment: Modulation of cholesterol level in normal Sprague-Dawley rat liver at 0.4 mmol/kg, po bid for 7 days (reference value: 2.73 to 3.28 mg/g); assay type: functional
Rattus norvegicus [12] = experiment: Modulation of triglyceride level in normal Sprague-Dawley rat liver at 0.4 mmol/kg, po bid for 7 days (reference value: 2.73 to 3.36 mg/g); assay type: functional
Rattus norvegicus [13] = experiment: Modulation of HMG-CoA reductase activity in normal Sprague-Dawley rat liver assessed as mevalonic acid formation using DL-3-hydroxy-3-methylglutaryl-3-14C-CoA as substrate at 0.4 mmol/kg, po bid for 7 days (reference value: 49.1 +/- 6.7 nmol/mg/hr); assay type: functional
Rattus norvegicus [14] = experiment: Modulation of liver to body weight ratio in normal Sprague-Dawley rat at 0.4 mmol/kg, po bid for 7 days (reference value: 4.21 to 4.59%); assay type: functional
Rattus norvegicus [15] = experiment: Modulation of liver weight in normal Sprague-Dawley rat at 0.4 mmol/kg, po bid for 7 days (reference value: 6.73 to 8.71 gms); assay type: functional
Rattus norvegicus [16] = experiment: Modulation of liver microsomal protein level in normal Sprague-Dawley rat at 0.4 mmol/kg, po bid for 7 days measured per gm of tissue (reference value: 25.4 to 29.0 mg); assay type: functional
[17] = Drug metabolism in Sprague-Dawley rat serum assessed as esterase-mediated hydrolysis at 0.05 M measured after 5 mins; assay type: ADME, cell-free; settings: read-out: Drug metabolism
[18] = Drug metabolism in Ringer bicarbonate buffer assessed as hydrolysis at 0.05 M at pH 7.4 measured after 60 mins; assay type: physicochemical
How it was run: (§3)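 Nonenzymatic hydrolysis: 0.1 mL of 0.05 M ethanolic stock added to 6.0 mL Ringer bicarbonate buffer, pH 7.4, 37 °C with shaking. Aliquots at 0–60 min extracted into isooctane–EtOH (95:5) with saturated NaCl; disappearance of parent tracked at 250 nm.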

Rattus norvegicus [19] = experiment: Antilipidemic activity in sucrose-fed Sprague-Dawley rat assessed as serum triglyceride level at 0.4 mmol/kg, po bid for 7 days measured on day 0 (reference value: 157.1 +/- 77.8 mg/dL); assay type: functional
Rattus norvegicus [20] = experiment: Antilipidemic activity in 48-hrs starved normal Sprague-Dawley rat model assessed as plasma cholesterol level at 0.124 mmol/kg, po (reference value: 90.1 +/- 8.8 mg/dL); assay type: functional
Rattus norvegicus [21] = experiment: Antilipidemic activity in sucrose-fed Sprague-Dawley rat assessed as serum cholesterol level at 0.4 mmol/kg, po bid for 7 days measured on day 0 (reference value: 69 +/- 9 mg/dL); assay type: functional
Rattus norvegicus [22] = experiment: Antilipidemic activity in 48-hrs starved normal Sprague-Dawley rat model assessed as plasma triglyceride level at 0.124 mmol/kg, po (reference value: 20.9 +/- 11.3 mg/dL); assay type: functional
Rattus norvegicus [23] = experiment: Antilipidemic activity in sucrose-fed Sprague-Dawley rat assessed as serum cholesterol level at 0.4 mmol/kg, po bid for 7 days measured on day 7 (reference value: 92 +/- 22 mg/dL); assay type: functional
Rattus norvegicus [24] = experiment: Antilipidemic activity in sucrose-fed Sprague-Dawley rat assessed as serum triglyceride level at 0.4 mmol/kg, po bid for 7 days measured on day 7 (reference value: 115.6 +/- 19.4 mg/dL); assay type: functional
Rattus norvegicus [25] = experiment: Modulation of cholesterol level in sucrose-fed Sprague-Dawley rat liver at 0.4 mmol/kg, po bid for 7 days (reference value: 2.17 +/- 0.26 mg/g); assay type: functional
Rattus norvegicus [26] = experiment: Antilipidemic activity in Triton WR-1339-induced hyperlipidemic Sprague-Dawley rat model assessed as plasma cholesterol level at 0.124 mmol/kg, po (reference value: 183 +/- 101 mg/dL)
Rattus norvegicus [27] = experiment: Antilipidemic activity in Triton WR-1339-induced hyperlipidemic Sprague-Dawley rat model assessed as plasma triglyceride level at 0.124 mmol/kg, po (reference value: 156 +/- 184 mg/dL)
Rattus norvegicus [28] = experiment: Antilipidemic activity in 48-hrs starved normal Sprague-Dawley rat model assessed as plasma cholesterol level at 0.124 mmol/kg, po (reference value: 88.7 +/- 6.9 mg/dL); assay type: functional
Rattus norvegicus [29] = experiment: Antilipidemic activity in 48-hrs starved normal Sprague-Dawley rat model assessed as plasma triglyceride level at 0.124 mmol/kg, po (reference value: 20.8 +/- 5.5 mg/dL); assay type: functional
Rattus norvegicus [30] = experiment: Antilipidemic activity in normal Sprague-Dawley rat assessed at 0.4 mmol/kg, po bid for 7 days; assay type: functional, organism-based
[31] = Drug metabolism in Sprague-Dawley rat serum assessed as esterase-mediated hydrolysis measured after 5 mins; assay type: ADME, cell-free
How it was run: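 Pooled serum from ether-anesthetized male Sprague-Dawley rats (300–350 g; aortic blood with EDTA). 0.1 mL of 0.05 M ethanolic stock added to 6.0 mL serum, 37 °C with shaking; samples at 0, 5, 10, 30, 60 min extracted into isooctane–EtOH (95:5) with saturated NaCl; loss of parent read at 250 nm.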

[32] = Drug metabolism in Ringer bicarbonate buffer assessed as hydrolysis at pH 7.4 measured after 60 mins; assay type: physicochemical; settings: read-out: Drug metabolism; how it was run: as §3
Rattus norvegicus [33] = experiment: Modulation of cholesterol level in sucrose-fed Sprague-Dawley rat liver at 0.4 mmol/kg, po bid for 7 days (reference value: 1.81 to 2.17 mg/g); assay type: functional
Rattus norvegicus [34] = experiment: Modulation of triglyceride level in sucrose-fed Sprague-Dawley rat liver at 0.4 mmol/kg, po bid for 7 days (reference value: 7.26 to 8.29 mg/g); assay type: functional
Rattus norvegicus [35] = experiment: Modulation of HMG-CoA reductase activity in sucrose-fed Sprague-Dawley rat liver assessed as mevalonic acid formation using DL-3-hydroxy-3-methylglutaryl-3-14C-CoA as substrate at 0.4 mmol/kg, po bid for 7 days (reference value: 8.27 to 8.3 nmol/mg/hr); assay type: functional
Rattus norvegicus [36] = experiment: Modulation of liver to body weight ratio in sucrose-fed Sprague-Dawley rat at 0.4 mmol/kg, po bid for 7 days (reference value: 3.88 to 4.06%); assay type: functional
Rattus norvegicus [37] = experiment: Modulation of liver weight in sucrose-fed Sprague-Dawley rat at 0.4 mmol/kg, po bid for 7 days (reference value: 11.30 to 13.16 gms); assay type: functional
Rattus norvegicus [38] = experiment: Modulation of liver microsomal protein level in sucrose-fed Sprague-Dawley rat at 0.4 mmol/kg, po bid for 7 days measured per gm of tissue (reference value: 25.0 to 27.2 mg); assay type: functional
Rattus norvegicus [39] = experiment: Modulation of ethylmorphine N-demethylase activity in sucrose-fed Sprague-Dawley rat liver microsomes assessed as formaldehyde formation using ethylmorphine as substrate at 0.4 mmol/kg, po bid for 7 days (reference value: 6.40 to 9.36 nmol/mg/min); assay type: functional
Rattus norvegicus [40] = experiment: Modulation of cytochrome b5 activity in sucrose-fed Sprague-Dawley rat liver microsomes at 0.4 mmol/kg, po bid for 7 days measured per mg of protein (reference value: 0.185 to 0.213 nmol); assay type: functional; how it was run: as §1
Rattus norvegicus [41] = experiment: Modulation of cytochrome-P450 activity in sucrose-fed Sprague-Dawley rat liver microsomes at 0.4 mmol/kg, po bid for 7 days measured per mg of protein (reference value: 0.477 to 0.593 nmol); assay type: functional; how it was run: as §1
Rattus norvegicus [42] = experiment: Modulation of NADPH-cytochrome c reductase activity in sucrose-fed Sprague-Dawley rat liver microsomes assessed as cytochrome c reduction at 0.4 mmol/kg, po bid for 7 days (reference value: 202.5 +/- 27.9 nmol/mg/min); assay type: functional
Rattus norvegicus [43] = experiment: Antilipidemic activity in Triton WR-1339-induced hyperlipidemic Sprague-Dawley rat model assessed as plasma cholesterol level at 0.124 mmol/kg, po (reference value: 166 +/- 17.8 mg/dL)
Rattus norvegicus [44] = experiment: Antilipidemic activity in Triton WR-1339-induced hyperlipidemic Sprague-Dawley rat model assessed as plasma triglyceride level at 0.124 mmol/kg, po (reference value: 98.5 +/- 16.9 mg/dL)

With `O=C1OCCC12Cc1cc(Cl)ccc1O2` (stereo not drawn) the Activity (Rattus norvegicus [1]) was 10.02 mg/g, the Activity (Rattus norvegicus [2]) was 7.1 nmol/mg/h and the Activity (Rattus norvegicus [3]) was 4.18%. It also gave an Activity (Rattus norvegicus [4]) of 13.16 g, an Activity (Rattus norvegicus [5]) of 27.8 mg and an Activity (Rattus norvegicus [6]) of 9.8 nmol/mg/min. The Activity (Rattus norvegicus [7]) was 0.173 nmol, the Activity (Rattus norvegicus [8]) was 0.55 nmol and the Activity (Rattus norvegicus [9]) was 58.6 mg/dL. For the same compound, the Activity (Rattus norvegicus [10]) was 66.5 mg/dL, the Activity (Rattus norvegicus [11]) was 3.18 mg/g and the Activity (Rattus norvegicus [12]) was 3.17 mg/g. For the same compound, the Activity (Rattus norvegicus [13]) was 45 nmol/mg/h, the Activity (Rattus norvegicus [14]) was 4.5% and the Activity (Rattus norvegicus [15]) was 7.87 g. It also gave an Activity (Rattus norvegicus [16]) of 27.3 mg, a metabolised at 5 min [17] greater than 90% and a degraded at 1 h [18] of less than 20%. It also gave an Activity (Rattus norvegicus [19]) of 142 mg/dL, an Activity (Rattus norvegicus [20]) of 91.8 mg/dL and an Activity (Rattus norvegicus [21]) of 67 mg/dL. For the same compound, the Activity (Rattus norvegicus [22]) was 18.5 mg/dL, the Activity (Rattus norvegicus [23]) was 103 mg/dL and the Activity (Rattus norvegicus [24]) was 121.5 mg/dL. The Activity (Rattus norvegicus [25]) was 2.32 mg/g, the Activity (Rattus norvegicus [26]) was 131 mg/dL and the Activity (Rattus norvegicus [27]) was 20.6 mg/dL.
With `CCOC(=O)C(C)(C)Oc1ccc(Cl)cc1` [CLOFIBRATE] the Activity (Rattus norvegicus [28]) was 87 mg/dL, the Activity (Rattus norvegicus [29]) was 24.1 mg/dL and the Activity (Rattus norvegicus [30]) was “Active”. The metabolised at 5 min [31] was greater than 90%, the degraded at 1 h [32] was less than 20% and the Activity (Rattus norvegicus [19]) was 153 mg/dL. It also gave an Activity (Rattus norvegicus [21]) of 74 mg/dL, an Activity (Rattus norvegicus [23]) of 36 mg/dL and an Activity (Rattus norvegicus [24]) of 50.2 mg/dL. It also gave an Activity (Rattus norvegicus [33]) of 1.76 mg/g, an Activity (Rattus norvegicus [34]) of 3.05 mg/g and an Activity (Rattus norvegicus [35]) of 2.7 nmol/mg/h. It also gave an Activity (Rattus norvegicus [36]) of 5.01%, an Activity (Rattus norvegicus [37]) of 14.32 g and an Activity (Rattus norvegicus [38]) of 29.2 mg. It also gave an Activity (Rattus norvegicus [39]) of 7.91 nmol/mg/min, an Activity (Rattus norvegicus [40]) of 0.169 nmol and an Activity (Rattus norvegicus [41]) of 0.806 nmol. The Activity (Rattus norvegicus [42]) was 308.3 nmol/mg/min, the Activity (Rattus norvegicus [43]) was 93.2 mg/dL and the Activity (Rattus norvegicus [44]) was 22.3 mg/dL.
